# Assay results reported in ChEMBL document CHEMBL4689842, “EUbOPEN Chemogenomics Library wave 1” (2021).
# Several values for one entry are separate records, joined by “and”; a condition that tells them apart may be missing. Equal values may be shown once.
# System: Fibroblast
# Test: Multiplex assay against human fibroblast
# Type: toxicity, cell-based
# Method in brief: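 Cells were classed with CellPathfinder machine-learning gating, first as Hoechst high-intensity objects or normal cells, then (normal cells) as healthy, pyknosed or fragmented nuclei, and finally (pyknosed cells) as mitotic or apoptotic. Staining of live cells at seeding used Hoechst33342, BioTracker Green Microtubule Cytoskeleton Dye, MitoTracker Red and Annexin V Alexa Fluor 680, with imaging on a CQ1 microscope at 37°C and 5% CO2 after compound addition. Tubulin, mitochondrial-mass and membrane-permeability phenotypes are per cents of healthy-nucleus cells.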
# [1] = 12 h, 1 µM, compound concentration 1 uM, replicate 1
# [2] = 12 h, 1 µM, compound concentration 1 uM, replicate 2
# [3] = 12 h, 10 µM, compound concentration 10 uM, replicate 1
# [4] = 12 h, 10 µM, compound concentration 10 uM, replicate 2
# [5] = 24 h, 1 µM, compound concentration 1 uM, replicate 1
# [6] = 24 h, 1 µM, compound concentration 1 uM, replicate 2
# [7] = 24 h, 10 µM, compound concentration 10 uM, replicate 1
# [8] = 24 h, 10 µM, compound concentration 10 uM, replicate 2
smiles,measurement,setting,value
CCC1=C[C@@H]2C[N@](C1)Cc1c([nH]c3ccccc13)[C@@](C(=O)OC)(c1cc3c(cc1OC)N(C)[C@H]1[C@@](O)(C(=O)OC)[C@H](OC(C)=O)[C@]4(CC)C=CCN5CC[C@]31[C@@H]54)C2.O=C(O)C(O)C(O)C(=O)O.O=C(O)C(O)C(O)C(=O)O [VINORELBINE TARTRATE],Population Apoptotic (%),[1],63% and 65%
same,Population Fragmented Nuclei (%),[1],27% and 51%
same,Population Healthy Nuclei (%),[1],48% and 34%
same,Population Hoechst High Intensity Objects (%),[1],16% and 26%
same,Population Mitochondria Different-Phenotype (%),[1],14% and 9%
same,Population Mitotic Cells (%),[1],36% and 34%
same,Population Normal (%),[1],83% and 73%
same,Population Pyknosed Nuclei (%),[1],23% and 14%
same,Population Tubulin-Different-Phenotype (%),[1],8% and 4%
same,Total Cell Count,[1],151 and 452
same,Population Apoptotic (%),[2],100% and 80%
same,Population Fragmented Nuclei (%),[2],79% and 75%
same,Population Healthy Nuclei (%),[2],18% and 15%
same,Population Hoechst High Intensity Objects (%),[2],44% and 38%
same,Population Membrane Permeable-Phenotype (%),[2],22% and 0%
same,Population Mitochondria Different-Phenotype (%),[2],0%
same,Population Mitotic Cells (%),[2],0% and 20%
same,Population Normal (%),[2],55% and 61%
same,Total Cell Count,[2],86 and 94
same,Population Apoptotic (%),[3],67% and 68%
same,Population Fragmented Nuclei (%),[3],46% and 27%
same,Population Healthy Nuclei (%),[3],39% and 50%
same,Population Hoechst High Intensity Objects (%),[3],18%
same,Population Membrane Permeable-Phenotype (%),[3],6% and 4%
same,Population Mitochondria Different-Phenotype (%),[3],13% and 6%
same,Population Mitotic Cells (%),[3],32% and 31%
same,Population Normal (%),[3],81%
same,Population Pyknosed Nuclei (%),[3],13% and 22%
same,Population Tubulin-Different-Phenotype (%),[3],3%
same,Total Cell Count,[3],353 and 227
same,Population Apoptotic (%),[4],50% and 60%
same,Population Fragmented Nuclei (%),[4],59% and 69%
same,Population Healthy Nuclei (%),[4],31% and 24%
same,Population Hoechst High Intensity Objects (%),[4],32% and 26%
same,Population Membrane Permeable-Phenotype (%),[4],17% and 0%
same,Population Mitochondria Different-Phenotype (%),[4],17% and 10%
same,Population Mitotic Cells (%),[4],50% and 40%
same,Population Normal (%),[4],67% and 73%
same,Population Pyknosed Nuclei (%),[4],8% and 6%
same,Population Tubulin-Different-Phenotype (%),[4],13% and 0%
same,Total Cell Count,[4],107 and 111
same,Population Apoptotic (%),[5],73% and 63%
same,Population Fragmented Nuclei (%),[5],54% and 33%
same,Population Healthy Nuclei (%),[5],31% and 50%
same,Population Hoechst High Intensity Objects (%),[5],25% and 18%
same,Population Mitochondria Different-Phenotype (%),[5],8% and 7%
same,Population Mitotic Cells (%),[5],26% and 36%
same,Population Normal (%),[5],74% and 81%
same,Population Pyknosed Nuclei (%),[5],13% and 16%
same,Population Tubulin-Different-Phenotype (%),[5],4% and 3%
same,Population Fragmented Nuclei (%),[6],76% and 77%
same,Population Healthy Nuclei (%),[6],20% and 15%
same,Population Hoechst High Intensity Objects (%),[6],44% and 34%
same,Population Mitochondria Different-Phenotype (%),[6],22% and 9%
same,Population Mitotic Cells (%),[6],100% and 40%
same,Population Normal (%),[6],55% and 65%
same,Population Pyknosed Nuclei (%),[6],2% and 6%
same,Population Tubulin-Different-Phenotype (%),[6],22% and 9%
same,Total Cell Count,[6],77 and 110
same,Population Apoptotic (%),[7],77% and 75%
same,Population Fragmented Nuclei (%),[7],48% and 27%
same,Population Healthy Nuclei (%),[7],35% and 54%
same,Population Hoechst High Intensity Objects (%),[7],26% and 19%
same,Population Membrane Permeable-Phenotype (%),[7],5% and 4%
same,Population Mitochondria Different-Phenotype (%),[7],9% and 2%
same,Population Mitotic Cells (%),[7],22% and 25%
same,Population Normal (%),[7],73% and 80%
same,Population Pyknosed Nuclei (%),[7],15% and 18%
same,Population Tubulin-Different-Phenotype (%),[7],3% and 1%
same,Total Cell Count,[7],394 and 248
same,Population Fragmented Nuclei (%),[8],60% and 80%
same,Population Healthy Nuclei (%),[8],31% and 17%
same,Population Hoechst High Intensity Objects (%),[8],37% and 27%
same,Population Membrane Permeable-Phenotype (%),[8],10% and 0%
same,Population Mitochondria Different-Phenotype (%),[8],10% and 0%
same,Population Normal (%),[8],62% and 72%
same,Population Tubulin-Different-Phenotype (%),[8],0%
same,Total Cell Count,[8],103 and 151
